Results pooled from the literature.
Each line is one published result; the experiments were not run side by side.
PSMB6: Proteasome subunit beta type-6 (PSMB6, Homo sapiens, UniProt P28072)
SGK2: Serine/threonine-protein kinase Sgk2 (SGK2, Homo sapiens, UniProt Q9HBY8)
FAP: Prolyl endopeptidase FAP (FAP, Homo sapiens, UniProt Q12884)
CDK9 with cyclin T1: Cyclin-dependent kinase 9, with cyclin T1 (CDK9, Homo sapiens, UniProt P50750)
SULT1E1: Sulfotransferase 1E1 (SULT1E1, Homo sapiens, UniProt P49888)

SMILES	target	assay	setting	quantity	result
Nc1cccc(-c2nsc(=O)o2)c1	PSMB6	enzyme activity, inhibitor	–	kinact/KI	0.61 M⁻¹ s⁻¹
Cc1nn(C)cc1-c1nc2c(N3CCN(Cc4ccc(Cl)cc4)CC3)c(Cl)cnc2[nH]1	5'-AMP-activated protein kinase catalytic subunit alpha-2 (PRKAA2, Homo sapiens, UniProt P54646)	binding, competition with immobilised ligand	1 µM	remaining binding	0.9%
COc1ncccc1-c1cnn2ccc(N3CCN(C(=O)OC(C)C)CC3)nc12	Ankyrin repeat and protein kinase domain-containing protein 1 (ANKK1, Homo sapiens, UniProt Q8NFD2)	binding, competition with immobilised ligand	1 µM	remaining binding	13%
Cn1cc(-c2cc(F)cc(N3CCn4c(cc5c4CCCC5)C3=O)c2CO)cc(Nc2ccc(N3CCN(C4COC4)CC3)cn2)c1=O	SGK2	enzyme activity, inhibitor	0.1 µM	inhibition	12%
CN(C)C(=O)COC(=O)Cc1ccc(OC(=O)c2ccc(NC(=N)N)cc2)cc1	FAP	enzyme activity, inhibitor	10 µM	inhibition	30%
Nc1ncc(-c2nc(N3CCOCC3)nc(N3CCOCC3)n2)c(C(F)F)n1	SGK2	binding, competition with immobilised ligand	10 µM	remaining binding	84%
N=C(N)c1ccc2cc(OC(=O)c3ccc(N=C(N)N)cc3)ccc2c1	FAP	enzyme activity, inhibitor	10 µM	inhibition	25%
Nc1ccc(-c2nsc(=O)o2)cc1	PSMB6	enzyme activity, inhibitor	–	kinact/KI	1.09 M⁻¹ s⁻¹
C#Cc1n[nH]c2c(-c3cn([C@@H](C)c4ccccn4)c(=O)[nH]c3=O)cc(F)cc12	CDK9 with cyclin T1	enzyme activity, inhibitor	0.1 µM	inhibition	8.9%
COc1ccc(S(=O)(=O)N(CC(=O)NO)CC(C)C)cc1	Stromelysin-2 (Homo sapiens, UniProt P09238)	enzyme activity, inhibitor	10 µM	inhibition	91%
Cn1cc(-c2cccc(N3CCc4c(sc5c4CC(C)(C)C5)C3=O)c2CO)cc(Nc2ccncn2)c1=O	SGK2	enzyme activity, inhibitor	1 µM	inhibition	3%
CCOC(=O)c1ccc(OC(=O)CCCCCNC(=N)N)cc1	FAP	enzyme activity, inhibitor	10 µM	inhibition	29%
Oc1c(Br)cc(Br)cc1Oc1ccc(Br)cc1Br	SULT1E1	enzyme activity, substrate	–	Km	8.87 µM
N#C[C@@H]1CC(F)(F)CN1C(=O)CNC(=O)c1ccnc2ccccc12	FAP	enzyme activity, inhibitor	1 nM	inhibition	1%
CCN(CC)CCCC[C@H](NC(=O)[C@H](CC(C)C)NC(=O)[C@H](C)NC(=O)[C@H](Cc1ccccc1)NC(=O)c1ccc(C(C)(C)C)cc1)C(=O)N[C@@H](CO)C(=O)OC	SP140 (Homo sapiens, UniProt Q13342)	thermal stability, DSF	25 µM	ΔTm	0.07 °C
C#Cc1n[nH]c2c(-c3cn([C@@H](C)c4ccccc4)c(=O)[nH]c3=O)cc(F)cc12	CDK9 with cyclin T1	enzyme activity, inhibitor	0.1 µM	inhibition	-1.8%
Oc1cc(Br)cc(Br)c1Oc1ccc(Br)cc1Br	SULT1E1	enzyme activity, substrate	–	Km	63.2 µM
